# According to ChEMBL document CHEMBL1156280, “Design and synthesis of boron-containing PDE4 inhibitors using soft-drug strategy for potential dermatologic anti-inflammatory application” (Bioorg Med Chem Lett, 2010):
# How the values were obtained:
# [1] = Inhibition of PDE4
# [2] = Chemical stability in phosphate buffer of pH 7.4 assessed as change in ester; assay type: physicochemical; conditions: read-out: Activity
# Outline: (§1)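 Compounds at 5 µM final in female CD-1 mouse plasma (K2EDTA) or PBS pH 7.4, 37 °C with mild shaking for 1 h. A time-0 plate was held on ice. Reactions were quenched with internal standard in acetonitrile or methanol, then centrifuged, and the supernatant was analysed by LC/MS/MS for loss of ester and appearance of the corresponding acid. Triplicates, values are means.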
# [3] = system: Plasma; test: Metabolic stability in CD1 mouse plasma assessed as change in ester; assay type: ADME, cell-free; outline: as §1
# [4] = system: Plasma; test: Metabolic stability in CD1 mouse plasma assessed as change in formation of acid; assay type: ADME, cell-free; outline: as §1
# [5] = system: Mus musculus; test: Antiinflammatory activity in mouse assessed as inhibition of phorbol ester-induced ear edema at 1 mg/ear; assay type: functional
# [6] = system: Mus musculus; test: Antiinflammatory activity in mouse assessed as inhibition of phorbol ester-induced ear edema at 3 mg/ear; assay type: functional
# [7] = Chemical stability in phosphate buffer of pH 7.4 assessed as formation of acid; assay type: physicochemical; outline: as §1
# [8] = system: THP-1; test: Antiinflammatory activity in human THP1 cells assessed as inhibition of TNFalpha release; assay type: functional, cell-based
# [9] = system: THP-1; test: Antiinflammatory activity in human THP1 cells assessed as inhibition of IL2 release; assay type: functional, cell-based
# [10] = system: THP-1; test: Antiinflammatory activity in human THP1 cells assessed as inhibition of IFN-gamma release; assay type: functional, cell-based
# [11] = system: THP-1; test: Antiinflammatory activity in human THP1 cells assessed as inhibition of IL5 release; assay type: functional, cell-based
# [12] = system: THP-1; test: Antiinflammatory activity in human THP1 cells assessed as inhibition of IL10 release; assay type: functional, cell-based
# [13] = Half life in CD1 mouse at 25 mg/kg, iv; assay type: ADME, organism-based; design: dose 25 mg/kg, route intravenous; conditions: in vivo
# Outline: (§2)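 A single 25 mg/kg iv dose in 1-methyl-2-pyrrolidone/propylene glycol/PEG-400 (10:40:50, v/v/v) was given to non-fasted CD-1 mice, n = 3. Plasma ester and acid were measured over 6 h. Non-compartmental analysis gave the PK parameters, and iv bioavailability was taken as 100%.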
# [14] = Tmax in CD1 mouse at 100 mg/kg, sc; assay type: ADME, organism-based; design: dose 100 mg/kg, route subcutaneous; conditions: in vivo
# Outline: (§3)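 Non-fasted CD-1 mice (n = 3 per group) received a single 100 mg/kg dose sc or po as a suspension in 1% carboxymethylcellulose. Plasma ester and its acid metabolite were followed over 6 h. Parameters came from a non-compartmental model, with bioavailability referenced to iv set at 100%.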
# [15] = Tmax in CD1 mouse at 100 mg/kg, po; assay type: ADME, organism-based; design: dose 100 mg/kg, route oral; conditions: in vivo; outline: as §3
# [16] = Cmax in CD1 mouse at 100 mg/kg, sc; assay type: ADME, organism-based; design: dose 100 mg/kg, route subcutaneous; conditions: in vivo; outline: as §3
# [17] = Cmax in CD1 mouse at 100 mg/kg, po; assay type: ADME, organism-based; design: dose 100 mg/kg, route oral; conditions: in vivo; outline: as §3
# [18] = Cmax in CD1 mouse at 25 mg/kg, iv; assay type: ADME, organism-based; design: dose 25 mg/kg, route intravenous; conditions: in vivo; outline: as §2
# [19] = AUC in CD1 mouse at 100 mg/kg, sc; assay type: ADME, organism-based; design: dose 100 mg/kg, route subcutaneous; conditions: plasma; outline: as §3
# [20] = AUC in CD1 mouse at 100 mg/kg, po; assay type: ADME, organism-based; design: dose 100 mg/kg, route oral; conditions: plasma; outline: as §3
# [21] = Bioavailability in CD1 mouse at 100 mg/kg, sc; assay type: ADME, organism-based; conditions: in vivo; outline: as §3
# [22] = Oral bioavailability in CD1 mouse at 100 mg/kg; assay type: ADME, organism-based; conditions: in vivo; outline: as §3
# [23] = system: Mus musculus; test: Bioavailability in CD1 mouse at 25 mg/kg, iv; assay type: ADME, organism-based; conditions: in vivo; outline: as §2
# [24] = Inhibition of PDE4 at 10 uM
IC50 [1] [µM],percent change in ester [2] [%],Activity [3] [%],Activity [4] [%],Compound,also measured
0.18,–,–,–,N#Cc1ccc(Oc2ccc3c(c2)COB3O)nc1,–
0.287,-8.9,-43.6,29.4,COC(=O)c1ccc(Oc2ccc3c(c2)COB3O)cc1,–
–,–,–,–,COc1ccc(C2CNC(=O)C2)cc1OC1CCCC1 (stereo not drawn) [ROLIPRAM],inhibition (INH) [5]: 6%; inhibition (INH) [6]: 53%
0.13,-10.6,-58.9,27.6,CC(C)OC(=O)c1ccc(Oc2ccc3c(c2)COB3O)cc1,–
0.0945,-8.9,-98,76.6,CCCCOC(=O)c1ccc(Oc2ccc3c(c2)COB3O)nc1,Activity [7]: 0.4%
0.047,-2.4,-72.5,–,CCOC(=O)c1ccc(Oc2ccc3c(c2)COB3O)nc1,IC50 [8]: 0.2 µM; IC50 [9]: 0.1 µM; IC50 [10]: 0.1 µM; IC50 [11]: 0.2 µM; IC50 [12]: 0.46 µM; half-life [13]: 61.8 min; Tmax [14]: 30 min; Tmax [15]: 15 min; Cmax [16]: 12.7 µg/mL; Cmax [17]: 4.39 µg/mL; Cmax [18]: 12.5 µg/mL; AUC [19]: 14.5 µg·h/mL; AUC [20]: 1.66 µg·h/mL; bioavailability [21]: 97.8%; bioavailability [22]: 10.8%; F [23]: 100%; inhibition (INH) [5]: 59%
0.084,-9.8,-42.4,31.6,COC(=O)c1ccc(Oc2ccc3c(c2)COB3O)nc1,Activity [7]: 0.4%
0.13,-13.6,-92.5,79.8,CCCOC(=O)c1ccc(Oc2ccc3c(c2)COB3O)nc1,Activity [7]: 0.5%
0.49,–,–,–,N#Cc1ccc(Oc2ccc3c(c2)COB3O)cc1 [CRISABOROLE],–
–,–,–,–,C[C@@H]1C[C@H]2[C@@H]3CCC4=CC(=O)C=C[C@]4(C)[C@@]3(F)[C@@H](O)C[C@]2(C)[C@@]1(O)C(=O)CO [DEXAMETHASONE],inhibition (INH) [5]: 68%
0.763,-8.8,-94.9,58.8,CCCOC(=O)c1ccc(Oc2ccc3c(c2)COB3O)cc1,–
0.219,-3.2,-76.2,53.6,CCOC(=O)c1ccc(Oc2ccc3c(c2)COB3O)cc1,–
–,–,–,–,O=C(O)c1ccc(Oc2ccc3c(c2)COB3O)nc1,inhibition [24]: 5%; IC50 [8]: > 10 µM; IC50 [9]: > 10 µM; IC50 [10]: > 10 µM; IC50 [11]: > 10 µM; IC50 [12]: > 10 µM
6.42,–,–,–,O=C(O)c1ccc(Oc2ccc3c(c2)COB3O)cc1,–
0.113,2.4,-60.5,36.4,CC(C)OC(=O)c1ccc(Oc2ccc3c(c2)COB3O)nc1,Activity [7]: 1.4%
